Data from ChEMBL document CHEMBL4725484, “Oxetanyl Sulfoxide MMS-350 Ameliorates Pulmonary Fibrosis In Vitro, In Vivo, and Ex Vivo” (ACS Med Chem Lett, 2020).
Activity calls are given as the source filed them. No cut-off for these calls is given here.

Legend:
Primary lung fibroblast [1] = test: Antifibrotic activity against TGFbeta1-induced fibrosis in human primary lung fibroblasts assessed as decrease in fibronectin protein level at 10 to 60 ug/ml measured after 72 hrs by immunoblotting analysis; format: functional, tissue-based; settings: dose microg/ml 10-60, time 72.0 hrs
In short: (§1)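 Primary human fibroblasts were exposed for 72 h to vehicle (DMSO), TGFβ1, or TGFβ1 plus compound at the indicated concentrations. Fibrotic factors in cell lysates and conditioned medium were detected by immunoblotting, with GAPDH as internal control.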

Primary lung fibroblast [2] = test: Antifibrotic activity against TGFbeta1-induced fibrosis in human primary lung fibroblasts assessed as decrease in collagen type-1 protein level at 10 to 60 ug/ml measured after 72 hrs by immunoblotting analysis; format: functional, tissue-based; settings: dose microg/ml 10-60, time 72.0 hrs; in short: as §1
Primary lung fibroblast [3] = test: Antifibrotic activity against TGFbeta1-induced fibrosis in human primary lung fibroblasts assessed as decrease in IGFBP-3 protein level at 10 to 60 ug/ml measured after 72 hrs by immunoblotting analysis; format: functional, tissue-based; settings: dose microg/ml 10-60, time 72.0 hrs; in short: as §1
Primary lung fibroblast [4] = test: Antifibrotic activity against TGFbeta1-induced fibrosis in human primary lung fibroblasts assessed as decrease in CTGF protein level at 10 to 60 ug/ml measured after 72 hrs by immunoblotting analysis; format: functional, tissue-based; settings: dose microg/ml 10-60, time 72.0 hrs; in short: as §1
Primary lung fibroblast [5] = test: Antifibrotic activity against TGFbeta1-induced fibrosis in human primary lung fibroblasts assessed as decrease in alpha-SMA protein level at 10 to 60 ug/ml measured after 72 hrs by immunoblotting analysis; format: functional, tissue-based; settings: dose microg/ml 10-60, time 72.0 hrs; in short: as §1
Primary lung fibroblast [6] = test: Antifibrotic activity against TGFbeta1-induced fibrosis in human primary lung fibroblasts assessed as decrease in fibronectin protein level at 500 ug/ml measured after 72 hrs by immunoblotting analysis; format: functional, tissue-based; settings: dose 500.0 µg/ml
In short: (§2)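 Primary human fibroblasts received vehicle, 10 ng/mL TGFβ1, 500 μg/mL compound, or TGFβ1 plus compound for 72 h. Vehicles were 4 mM HCl/0.1% BSA for TGFβ1 and 1× PBS for compound. Cell lysates and conditioned medium were immunoblotted with GAPDH as internal control. Densitometry is expressed as mean relative change versus vehicle or internal control ± SDEV, N = 3.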

Primary lung fibroblast [7] = test: Antifibrotic activity against TGFbeta1-induced fibrosis in human primary lung fibroblasts assessed as decrease in collagen type-1 protein level at 500 ug/ml measured after 72 hrs by immunoblotting analysis; format: functional, tissue-based; settings: dose 500.0 µg/ml; in short: as §2
Primary lung fibroblast [8] = test: Antifibrotic activity against TGFbeta1-induced fibrosis in human primary lung fibroblasts assessed as decrease in IGFBP-3 protein level at 500 ug/ml measured after 72 hrs by immunoblotting analysis; format: functional, tissue-based; settings: dose 500.0 µg/ml; in short: as §2
Primary lung fibroblast [9] = test: Antifibrotic activity against TGFbeta1-induced fibrosis in human primary lung fibroblasts assessed as decrease in CTGF protein level at 500 ug/ml measured after 72 hrs by immunoblotting analysis; format: functional, tissue-based; settings: dose 500.0 µg/ml; in short: as §2
Primary lung fibroblast [10] = test: Antifibrotic activity against TGFbeta1-induced fibrosis in human primary lung fibroblasts assessed as decrease in alpha-SMA protein level at 500 ug/ml measured after 72 hrs by immunoblotting analysis; format: functional, tissue-based; settings: dose 500.0 µg/ml; in short: as §2
Primary lung fibroblast [11] = test: Antifibrotic activity in human primary lung fibroblasts assessed as decrease in fibronectin protein level at 500 ug/ml measured after 72 hrs by immunoblotting analysis; format: functional, tissue-based; settings: dose 500.0 µg/ml; in short: as §2
Primary lung fibroblast [12] = test: Antifibrotic activity in human primary lung fibroblasts assessed as decrease in collagen type-1 protein level at 500 ug/ml measured after 72 hrs by immunoblotting analysis; format: functional, tissue-based; settings: dose 500.0 µg/ml; in short: as §2
Primary lung fibroblast [13] = test: Antifibrotic activity in human primary lung fibroblasts assessed as decrease in IGFBP-3 protein level at 500 ug/ml measured after 72 hrs by immunoblotting analysis; format: functional, tissue-based; settings: dose 500.0 µg/ml; in short: as §2
Primary lung fibroblast [14] = test: Antifibrotic activity in human primary lung fibroblasts assessed as decrease in CTGF protein level at 500 ug/ml measured after 72 hrs by immunoblotting analysis; format: functional, tissue-based; settings: dose 500.0 µg/ml; in short: as §2
Primary lung fibroblast [15] = test: Antifibrotic activity in human primary lung fibroblasts assessed as decrease in alpha-SMA protein level at 500 ug/ml measured after 72 hrs by immunoblotting analysis; format: functional, tissue-based; settings: dose 500.0 µg/ml; in short: as §2
Primary lung fibroblast [16] = test: Antifibrotic activity against TGFbeta1-induced fibrosis in human primary lung fibroblasts assessed as decrease in TGFbeta1-induced fibronectin protein level at 500 ug/ml treated at 30 mins to 6 hrs post TGFbeta1 stimulation by immunoblotting analysis; format: functional, tissue-based; settings: dose 500.0 µg/ml, time 6.5 hrs
In short: (§3)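 Therapeutic-timing design in fibroblasts: 500 μg/mL compound was added together with 10 ng/mL TGFβ1 or 30 min to 6 h after TGFβ1. Profibrotic factors were then assessed by immunoblotting.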

Primary lung fibroblast [17] = test: Antifibrotic activity in against TGFbeta1-induced fibrosis in human primary lung fibroblasts assessed as decrease in collagen type-1 protein level at 500 ug/ml treated at 30 mins to 6 hrs post TGFbeta1 stimulation by immunoblotting analysis; format: functional, tissue-based; settings: dose 500.0 µg/ml, time 6.5 hrs; in short: as §3
Primary lung fibroblast [18] = test: Antifibrotic activity against TGFbeta1-induced fibrosis in human primary lung fibroblasts assessed as decrease in IGFBP-3 protein level at 500 ug/ml treated at 30 mins to 6 hrs post TGFbeta1 stimulation by immunoblotting analysis; format: functional, tissue-based; settings: dose 500.0 µg/ml, time 6.5 hrs; in short: as §3
Primary lung fibroblast [19] = test: Antifibrotic activity against TGFbeta1-induced fibrosis in human primary lung fibroblasts assessed as decrease in CTGF protein level at 500 ug/ml treated at 30 mins to 6 hrs post TGFbeta1 stimulation by immunoblotting analysis; format: functional, tissue-based; settings: dose 500.0 µg/ml, time 6.5 hrs; in short: as §3
Primary lung fibroblast [20] = test: Antifibrotic activity against TGFbeta1-induced fibrosis in human primary lung fibroblasts assessed as decrease in alpha-SMA protein level at 500 ug/ml treated at 30 mins to 6 hrs post TGFbeta1 stimulation by immunoblotting analysis; format: functional, tissue-based; settings: dose 500.0 µg/ml, time 6.5 hrs; in short: as §3
Mus musculus [21] = test: Antifibrotic activity against bleomycin-induced C57BL/6J mouse lung fibrosis model assessed as reduction in COL1A2 mRNA level at 2%, po via gavage administered as single dose measured within 5 days by qRT-PCR analysis; format: functional, organism-based; settings: time day <=5
In short: (§4)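 Mouse groups received PBS, bleomycin, or bleomycin plus 2% compound. Lung histology was assessed 14 days post-treatment. Lung COL1A2 mRNA was measured at 5 days, normalized to GAPDH. Lung hydroxyproline (total collagen) was measured at 14 days. Data are mean ± SD.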

Mus musculus [22] = test: Antifibrotic activity against bleomycin-induced C57BL/6J mouse lung fibrosis model at 2%, po via gavage administered as single dose measured after 14 days by hematoxylin and eosin staining based microscopic analysis; format: functional, organism-based; settings: time day 14; in short: as §4
Mus musculus [23] = test: Antifibrotic activity against bleomycin-induced C57BL/6J mouse lung fibrosis model assessed as reduction in hydroxyproline level in lung at 2%, po via gavage administered as single dose measured on 14 days by hydroxyproline assay; format: functional, organism-based; settings: time day 14; in short: as §4
[24] = Toxicity in bleomycin-induced C57BL/6J mouse lung fibrosis model assessed as improvement in mouse survival relative to control; settings: in vivo
Zone of skin [25] = test: Antifibrotic activity against TGFbeta1-induced dermal fibrosis in human skin assessed as reduction in CTGF expression level stimulated with TGFbeta1 for 24 hrs followed by compound treatment at 500 ug/ml measured after 24 hrs by QRT-PCR analysis; format: functional, tissue-based; settings: Skin of body, dose 500.0 µg/ml
In short: (§5)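 Human skin in organ culture was treated with vehicle (1× PBS) or 10 ng/mL TGFβ1, then given 500 μg/mL compound 24 h later. CTGF expression in whole skin was read 24 h after compound addition. COL1A1 and FN expression in whole skin were read 72 h after compound addition.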

Zone of skin [26] = test: Antifibrotic activity against TGFbeta1-induced dermal fibrosis in human skin assessed as reduction in COL1A1 expression level stimulated with TGFbeta1 for 24 hrs followed by compound treatment at 500 ug/ml measured after 72 hrs by qRT-PCR analysis; format: functional, tissue-based; settings: Skin of body, dose 500.0 µg/ml; in short: as §5
Zone of skin [27] = test: Antifibrotic activity against TGFbeta1-induced dermal fibrosis in human skin assessed as reduction in fibronectin expression level stimulated with TGFbeta1 for 24 hrs followed by compound treatment at 500 ug/ml measured after 72 hrs by qRT-PCR analysis; format: functional, tissue-based; settings: Skin of body, dose 500.0 µg/ml; in short: as §5
[28] = Lipophilicity, log P of the compound; format: physicochemical; settings: octanol/water
[29] = Solubility of the compound in water; format: physicochemical; settings: buffer
Primary lung fibroblast [30] = test: Antifibrotic activity against TGFbeta1-induced fibrosis in human primary lung fibroblasts assessed as decrease in COL1A1 expression level at 91 to 500 ug/ml measured after 48 hrs by qRT-PCR analysis; format: functional, tissue-based; settings: dose microg/ml 500, time 48.0 hrs, in the assay text read “at 500 ug/ml” for “at 91 to 500 ug/ml”
In short: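 Primary fibroblasts were treated for 48 h with TGFβ1 with or without compound (500 μg/mL). Extracted RNA was used for real-time PCR of COL1A1. N = 4, mean ± SD.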

CC1(C[S+]([O-])c2ccccc2)COC1 (racemic)
Activity (Primary lung fibroblast [1]): Active
Activity (Primary lung fibroblast [2]): Active
Activity (Primary lung fibroblast [3]): Active
Activity (Primary lung fibroblast [4]): Active
Activity (Primary lung fibroblast [5]): Active

CC1(C[S+]([O-])CC2(C)COC2)COC1
Activity (Primary lung fibroblast [6]): Active
Activity (Primary lung fibroblast [7]): Active
Activity (Primary lung fibroblast [8]): Active
Activity (Primary lung fibroblast [9]): Active
Activity (Primary lung fibroblast [10]): Active
Activity (Primary lung fibroblast [11]): Active
Activity (Primary lung fibroblast [12]): Active
Activity (Primary lung fibroblast [13]): Active
Activity (Primary lung fibroblast [14]): Active
Activity (Primary lung fibroblast [15]): Active
Activity (Primary lung fibroblast [16]): Active
Activity (Primary lung fibroblast [17]): Active
Activity (Primary lung fibroblast [18]): Active
Activity (Primary lung fibroblast [19]): Active
Activity (Primary lung fibroblast [20]): Active
Activity (Mus musculus [21]): Active
Activity (Mus musculus [22]): Active
Activity (Mus musculus [23]): Active
Activity [24]: 87.5%
Activity (Zone of skin [25]): Active
Activity (Zone of skin [26]): Active
Activity (Zone of skin [27]): Active
logP [28]: -0.7
solubility [29]: Soluble

[O-][S+](CC1(F)COC1)c1cccc(F)c1 (racemic)
Activity (Primary lung fibroblast [30]): Active
